The target of series [1] is T1, Peroxisome proliferator-activated receptor alpha (Mus musculus, UniProt P23204).
T1 sequence (P23204 whole entry): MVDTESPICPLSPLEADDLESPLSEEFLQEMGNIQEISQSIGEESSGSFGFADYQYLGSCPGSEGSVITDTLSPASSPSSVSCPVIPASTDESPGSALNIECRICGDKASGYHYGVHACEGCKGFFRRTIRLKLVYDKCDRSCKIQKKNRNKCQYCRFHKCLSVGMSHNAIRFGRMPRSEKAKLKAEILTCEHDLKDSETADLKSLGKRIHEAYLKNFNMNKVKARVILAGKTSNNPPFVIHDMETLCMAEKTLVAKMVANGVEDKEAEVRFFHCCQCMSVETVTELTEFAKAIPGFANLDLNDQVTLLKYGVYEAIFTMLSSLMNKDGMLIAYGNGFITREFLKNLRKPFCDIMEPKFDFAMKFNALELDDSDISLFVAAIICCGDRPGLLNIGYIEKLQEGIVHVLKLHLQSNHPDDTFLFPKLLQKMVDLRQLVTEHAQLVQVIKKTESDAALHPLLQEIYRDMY
As to the kind of experiment: Transactivation of mouse GAL4-fused PPARalpha expressed in human HepG2 cells after 24 hrs by dual renilla-luciferase reporter gene assay. The class given is cell-based. In outline:
(§1)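 HepG2 cells carried GAL4-fused human PPARγ or PPARδ, or mouse or rat PPARα, plus the 4xUAS-tk-luc reporter. Cells treated across a concentration range for 24 h. Luciferase normalized to Renilla activity and expressed as fold induction over vehicle, set as 1.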

Series [2] in a line: Metabolic stability in human liver microsomes assessed as parent compound remaining at 0.5 uM after 60 mins in presence of NADPH by LC/MS/MS analysis. It is filed as ADME, Microsome. Particulars: liver microsomes, read-out: Stability. Summed up:
(§2)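 Compound at 0.5 μM incubated with liver microsomes at 37°C for 1 h; result given as percent remaining. Final DMSO 0.2%.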

Series [3] in a line: Apparent permeability from apical to basolateral side in human Caco2 cells at 25 uM measured up to 2 hrs by LC/MS/MS analysis. It is filed as ADME, cell-based. Particulars: Caco-2. Summed up:
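Caco-2 monolayers; permeability measured apical-to-basolateral (A–B) at 25 μM compound, reported as ×10⁻⁶ cm/s.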

Series [4] can be described thus: Solubility of the compound in pH 7.4 PBS at 100 uM incubated for 10 mins under shaking condition by HPLC analysis. The class given is physicochemical. In outline: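 Aqueous solubility determined in PBS, pH 7.4; reported in μM.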
The nature of series [5]: Effect on cyclophilinA expression in human FLC4 cells after 48 hrs by SYBR green dye-based RT-PCR analysis. The class given is ADME, cell-based.
Series [6] is described as follows: Protein binding in human plasma at 20 uM after 5 hrs by LC/MS/MS analysis. The class given is ADME, cell-free. Particulars: read-out: PPB (converted). Summed up:
(§3)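 Compound at 20 μM incubated with plasma at 37°C for 5 h; percent bound to protein determined. Final DMSO 0.2%.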

Series [7] deals with T2, Peroxisome proliferator-activated receptor alpha (Rattus norvegicus, UniProt P37230).
T2 sequence (P37230 whole entry): T1 sequence (P23204 whole entry) with I41L, G50S, V85A, I86V, A88T, S96N, V135A, G207A, D265N
Description: Transactivation of rat GAL4-fused PPARalpha expressed in human HepG2 cells after 24 hrs by dual renilla-luciferase reporter gene assay. It is filed as cell-based. Summed up: as §1

The target of series [8] is Peroxisome proliferator-activated receptor alpha (Homo sapiens) (UniProt Q07869). As to the kind of experiment: Displacement of fluormone pan-PPAR green from GST-tagged human PPARalpha ligand binding domain after 3 hrs by TR-FRET assay.
Series [9] has as its target T3, Peroxisome proliferator-activated receptor alpha (Homo sapiens, UniProt Q07869).
T3 sequence (Q07869 whole entry): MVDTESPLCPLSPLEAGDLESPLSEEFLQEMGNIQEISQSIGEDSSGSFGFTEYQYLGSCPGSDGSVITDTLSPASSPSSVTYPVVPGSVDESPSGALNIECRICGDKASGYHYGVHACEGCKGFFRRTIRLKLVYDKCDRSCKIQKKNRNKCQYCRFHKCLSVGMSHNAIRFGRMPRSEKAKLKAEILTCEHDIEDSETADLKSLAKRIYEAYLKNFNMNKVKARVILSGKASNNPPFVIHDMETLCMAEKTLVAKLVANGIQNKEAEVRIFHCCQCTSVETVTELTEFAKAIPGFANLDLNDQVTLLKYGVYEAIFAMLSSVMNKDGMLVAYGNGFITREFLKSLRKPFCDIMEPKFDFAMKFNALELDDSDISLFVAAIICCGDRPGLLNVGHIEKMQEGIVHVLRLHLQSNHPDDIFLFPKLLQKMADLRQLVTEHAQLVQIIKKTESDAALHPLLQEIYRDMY
Description: Transactivation of human GAL4-fused PPARalpha LBD expressed in human HepG2 cells after 24 hrs by renilla luciferase reporter gene assay. It is filed as cell-based.

A short description of series [10]: Metabolic stability in rat liver microsomes assessed as parent compound remaining at 0.5 uM after 60 mins in presence of NADPH by LC/MS/MS analysis. Particulars: liver microsomes, read-out: Stability. It is filed as ADME, Microsome. Summed up: as §2
A short description of series [11]: Protein binding in rat plasma at 20 uM after 5 hrs by LC/MS/MS analysis. The following applies: read-out: PPB. The class given is ADME, cell-free. In outline:
as §3

Structures are written as SMILES. Changes are numbered by the printed parent chain. Bounds are passed on as bounds.

The text below walks through data of ChEMBL document CHEMBL4385646, “Structural development of 1H-pyrazolo-[3,4-b]pyridine-4-carboxylic acid derivatives as human peroxisome proliferator-activated receptor alpha (PPARα)-selective agonists” (Bioorg Med Chem Lett, 2019).

With `Cc1cc(C(=O)O)c2c(C(C)C)nn(-c3ccc(Cl)cc3)c2n1`, the EC50 came out at 11.3 µM in [1], 15.9 µM in series [7] and 0.66 µM in series [9]. The remaining at 1 h, 0.5 µM in series [2] is 91%; in series [10], 87%. The apical-to-basolateral permeability (Papp A→B) at 2 h, 25 µM in series [3] was 51.8 ×10⁻⁶ cm/s. Moreover, the solubility at 10 min, 100 µM in series [4] is over 95 µM. In addition, in series [5], the Activity entry is “Non-Toxic”. Also, the fraction unbound at 5 h, 20 µM in [6] is 0.003; in series [11] it was 0.01. For the same molecule, in series [8], the concentration for half-maximal inhibition (IC50) is 4.48 µM.
